# Key:
# [1] = molecular target: T1, Histamine H3 receptor (Homo sapiens, UniProt Q9Y5N1); experiment: Displacement of [125I]iodoproxyfan from human recombinant histamine H3 receptor expressed in human SK-N-MC cells; assay type: cell-based
# Procedure, shortened: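 Cells stably expressing human H3 were grown to confluence, washed in PBS, pelleted and stored at −80 °C. Pellets were homogenized in 50 mM Tris–HCl, 5 mM EDTA, pH 7.5, spun at 1000g for 5 min, then at 25,000g for 25 min.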
# [2] = molecular target: T1, Histamine H3 receptor; experiment: Antagonist activity at human recombinant histamine H3 receptor expressed in human SK-N-MC cells; assay type: functional, cell-based; conditions: read-out: pA2 (converted)
# [3] = molecular target: T2, Histamine H3 receptor (Rattus norvegicus, UniProt Q9QYN8); experiment: Antagonist activity rat recombinant histamine H3 receptor expressed in human SK-N-MC cells; assay type: functional, cell-based; conditions: read-out: pA2 (converted)
# T2 sequence (Q9QYN8 whole entry): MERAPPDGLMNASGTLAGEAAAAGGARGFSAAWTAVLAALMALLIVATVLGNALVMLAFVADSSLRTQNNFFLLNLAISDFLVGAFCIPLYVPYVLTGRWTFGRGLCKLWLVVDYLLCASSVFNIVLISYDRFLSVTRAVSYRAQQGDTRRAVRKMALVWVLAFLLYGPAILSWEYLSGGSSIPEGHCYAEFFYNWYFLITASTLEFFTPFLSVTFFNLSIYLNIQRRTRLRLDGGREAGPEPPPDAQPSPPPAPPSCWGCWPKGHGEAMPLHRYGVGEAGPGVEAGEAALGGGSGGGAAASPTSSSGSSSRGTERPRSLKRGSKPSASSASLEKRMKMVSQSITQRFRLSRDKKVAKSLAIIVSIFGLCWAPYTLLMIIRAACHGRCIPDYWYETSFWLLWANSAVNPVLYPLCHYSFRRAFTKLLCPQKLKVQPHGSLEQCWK
# [4] = molecular target: T2, Histamine H3 receptor; experiment: Displacement of [125I]iodoproxyfan from rat recombinant histamine H3 receptor expressed in human SK-N-MC cells; assay type: cell-based
# [5] = test system: Rattus norvegicus; experiment: Ex vivo histamine H3 receptor occupancy in rat striatum at 0.3 mg/kg, po; assay type: functional
# Procedure, shortened: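 Rats were dosed orally, and striatal H3 receptor occupancy was measured ex vivo 60 min after dosing. Plasma and brain drug levels were taken at the same time. Values are mean ± SEM, n = 3.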
# T1 sequence (Q9Y5N1 whole entry): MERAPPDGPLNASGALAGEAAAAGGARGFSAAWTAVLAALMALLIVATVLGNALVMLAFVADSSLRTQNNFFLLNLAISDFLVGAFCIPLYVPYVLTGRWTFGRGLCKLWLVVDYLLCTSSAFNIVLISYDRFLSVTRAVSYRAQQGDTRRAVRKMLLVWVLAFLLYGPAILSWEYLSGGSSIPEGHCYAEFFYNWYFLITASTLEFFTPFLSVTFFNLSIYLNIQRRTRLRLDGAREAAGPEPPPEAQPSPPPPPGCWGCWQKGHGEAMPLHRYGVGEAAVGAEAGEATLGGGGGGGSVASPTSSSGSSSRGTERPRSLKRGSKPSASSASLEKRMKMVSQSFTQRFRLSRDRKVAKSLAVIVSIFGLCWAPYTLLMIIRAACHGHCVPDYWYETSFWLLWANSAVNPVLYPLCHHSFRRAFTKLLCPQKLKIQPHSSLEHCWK
SMILES,Ki [1] [nM],Kb [2] [nM],Kb [3] [nM],Ki [4] [nM],Activity [5] [%]
c1ccc(OCC2CNCCO2)cc1 (stereo not given),> 10000,,,,
CC(C)N1CCOC(COc2ccccc2)C1 (stereo not given),4800,,,,
CCOc1ccccc1OCC1CN(C2CCCC2)CCO1 (stereo not given),5300,,,,
c1cc(OC[C@@H]2CN(C3CCCC3)CCO2)ccc1CN1CCOCC1,1.9,0.38,2.14,9.7,80
c1cc(OCC2CN(C3CCCC3)CCO2)ccc1CN1CCCCC1 (stereo not given),2.5,0.148,1.55,10,
CCOc1ccccc1OCC1CN(C(C)C)CCO1 (stereo not given),9000,,,,
c1cc(CN2CCOCC2)cc(OCC2CN(C3CC3)CCO2)c1 (stereo not given),566,,,,
CCOc1ccccc1OCC1CN(C2CCC2)CCO1 (stereo not given),7100,,,,
CCN1CCOC(COc2ccc(CN3CCOCC3)cc2)C1 (stereo not given),165,,,,
c1cc(OC[C@H]2CN(C3CCCC3)CCO2)ccc1CN1CCOCC1,31,7.94,43.7,121,
c1cc(OCC2CN(C3CC3)CCO2)ccc1CN1CCOCC1 (stereo not given),106,,,,
CC(C)N1CCOC(COc2cccc(CN3CCOCC3)c2)C1 (stereo not given),102,44.7,251,562,
CN1CCOC(COc2ccc(CN3CCOCC3)cc2)C1 (stereo not given),2100,,,,
CC(C)N1CCOC(COc2ccc(CN3CCOCC3)cc2)C1 (stereo not given),49,,,92,
c1cc(OCC2CN(C3CCCC3)CCO2)ccc1CN1CCOCC1 (stereo not given),3.6,0.955,4.79,20,
c1cc(OCC2CN(C3CCC3)CCO2)ccc1CN1CCOCC1 (stereo not given),18,3.09,19.1,75,
c1cc(CN2CCOCC2)cc(OCC2CN(C3CCC3)CCO2)c1 (stereo not given),37,14.1,79.4,277,
CCOc1ccccc1OCC1CN(C2CC2)CCO1 (stereo not given),> 10000,,,,
c1cc(OCC2CN(C3CCCC3)CCO2)ccc1CN1CCCC1 (stereo not given),2.2,0.331,1.58,9.8,
